Test results: ChEMBL document CHEMBL3351734 (Bioorg Med Chem Lett, 2014)
Values after ≈ are worked out from the molar mass of the structure shown. Active and inactive are the calls of the source. The rule behind the calls is not given here.

Legend:
[1] = Cytotoxicity against human SKOV3 cells after 48 hrs by neutral red assay; format: cell-based; details: sk-ov-3, 48 h
How it was run: (§1)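 Cells were exposed to peptides up to a highest tested concentration of 10 μg/mL, using a previously reported cytotoxicity protocol.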

[2] = system: KB; assay: Cytotoxicity against human KB cells after 48 hrs by neutral red assay; format: cell-based; how it was run: as §1
[3] = system: Vero; assay: Cytotoxicity against African green monkey Vero cells after 48 hrs by neutral red assay; format: cell-based; details: chlorocebus sabaeus; how it was run: as §1
[4] = system: Mycobacterium intracellulare; assay: Antimicrobial activity against Mycobacterium intracellulare ATCC 23068 after 70 to 74 hrs by Alamar Blue method; format: functional, organism-based
[5] = system: Cryptococcus neoformans; assay: Antimicrobial activity against Cryptococcus neoformans ATCC 90113 assessed as growth inhibition after 70 to 74 hrs by CLSI method; format: functional, organism-based
[6] = system: SK-MEL; assay: Cytotoxicity against human SK-MEL cells after 48 hrs by neutral red assay; format: cell-based; how it was run: as §1
[7] = Cytotoxicity against pig LLC-PK cells after 48 hrs by neutral red assay; format: cell-based, Sus scrofa; how it was run: as §1
[8] = system: Cryptococcus neoformans; assay: Antimicrobial activity against Cryptococcus neoformans ATCC 90113 assessed as detectable growth after 70 to 74 hrs by CLSI method; format: functional
[9] = system: Cryptococcus neoformans; assay: Antimicrobial activity against Cryptococcus neoformans ATCC 90113 assessed as complete killing after 70 to 74 hrs by CLSI method; format: functional
[10] = system: BT-549; assay: Cytotoxicity against human BT549 cells after 48 hrs by neutral red assay; format: cell-based; details: bt-549, 48 h; how it was run: as §1
[11] = system: Staphylococcus aureus; assay: Antibacterial activity against methicillin-resistant Staphylococcus aureus ATCC 33591 assessed as absence of detectable growth; format: functional
How it was run: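 MIC was determined by the CLSI (formerly NCCLS) protocol. It was taken as the lowest test concentration in μg/mL allowing no detectable growth.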

[12] = system: Staphylococcus aureus; assay: Antibacterial activity against Staphylococcus aureus ATCC 29213 assessed as absence of detectable growth; format: functional
How it was run: (§2)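 Antibacterial susceptibility determined by the CLSI (formerly NCCLS) protocol. MIC is the lowest test concentration (μg/mL) allowing no detectable growth. MBC is the lowest test concentration killing 100% of the organism.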

[13] = system: Staphylococcus aureus; assay: Antibacterial activity against methicillin-resistant Staphylococcus aureus ATCC 33591 assessed as 100% killing; format: functional
How it was run: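 Testing followed the CLSI (formerly NCCLS) susceptibility protocol. MBC was taken as the lowest test concentration in μg/mL that kills 100% of the organism.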

[14] = system: Staphylococcus aureus; assay: Antibacterial activity against Staphylococcus aureus ATCC 29213 assessed as 100% killing; format: functional; how it was run: as §2

MIC [8]	Structure (SMILES)	Activity [1] [µg/mL]	Activity [2] [µg/mL]	Activity [3] [µg/mL]	inhibition [4]	IC50 [5]	Activity [6] [µg/mL]	Activity [7] [µg/mL]	MFC [9]	Activity [10] [µg/mL]	MIC [11] [µg/mL]	MIC [12] [µg/mL]	MBC [13] [µg/mL]	MBC [14] [µg/mL]
inactive	CC(C)(C)OC(=O)N[C@@H](Cc1cnc(C2CCCCC2)[nH]1)C(=O)N[C@@H](Cc1c[nH]c2ccccc12)C(=O)N[C@@H](Cc1cnc(C2CCCCC2)[nH]1)C(=O)NCc1ccccc1	> 10	> 10	> 10	inactive	Not Active	> 10	> 10	inactive	> 10				
inactive	CC(C)(C)OC(=O)N[C@@H](Cc1cnc(C(C)(C)C)[nH]1)C(=O)N[C@@H](Cc1c[nH]c2ccccc12)C(=O)N[C@@H](Cc1cnc(C(C)(C)C)[nH]1)C(=O)NCc1ccccc1	> 10	> 10	> 10	inactive	Not Active	> 10	> 10	inactive	> 10				
	CC(C)(C)OC(=O)N[C@@H](Cc1cnc(C23CC4CC(CC(C4)C2)C3)[nH]1)C(=O)N[C@@H](Cc1c[nH]c2ccccc12)C(=O)N[C@@H](Cc1cnc(C23CC4CC(CC(C4)C2)C3)[nH]1)C(=O)NCc1ccccc1	> 10	> 10	> 10	inactive		> 10	> 10		> 10		20 (≈ 21.4 µM)	20 (≈ 21.4 µM)	20 (≈ 21.4 µM)
	C[C@@H]1[C@H](O)[C@@H](C)/C=C/C=C/C=C/C=C/C=C/C=C/C=C/[C@H](O[C@@H]2O[C@H](C)[C@@H](O)[C@H](N)[C@@H]2O)C[C@@H]2O[C@](O)(C[C@@H](O)C[C@@H](O)[C@H](O)CC[C@@H](O)C[C@@H](O)CC(=O)O[C@H]1C)C[C@H](O)[C@H]2C(=O)O [AMPHOTERICIN B]	> 10	> 10	> 10	inactive		> 10	> 10	1.25 µg/mL (≈ 1.35 µM)	> 10				
	O=C(O)c1cn(C2CC2)c2cc(N3CCNCC3)c(F)cc2c1=O [CIPROFLOXACIN]				inactive									
20 µg/mL (≈ 30.7 µM)	CC(C)c1ncc(C[C@H](NC(=O)[C@H](Cc2c[nH]c3ccccc23)NC(=O)[C@@H](N)Cc2cnc(C(C)C)[nH]2)C(=O)NCc2ccccc2)[nH]1	> 10	> 10	> 10	inactive		> 10	> 10		> 10				

Structure (SMILES)	MIC [8]	Activity [1] [µg/mL]	Activity [2] [µg/mL]	Activity [3] [µg/mL]	inhibition [4]	IC50 [5]	Activity [6] [µg/mL]	Activity [7] [µg/mL]	MFC [9]	Activity [10] [µg/mL]	MIC [11] [µg/mL]	MIC [12] [µg/mL]	MBC [13] [µg/mL]	MBC [14] [µg/mL]
N[C@@H](Cc1cnc(C23CC4CC(CC(C4)C2)C3)[nH]1)C(=O)N[C@@H](Cc1c[nH]c2ccccc12)C(=O)N[C@@H](Cc1cnc(C23CC4CC(CC(C4)C2)C3)[nH]1)C(=O)NCc1ccccc1	0.63 µg/mL (≈ 0.754 µM)	> 10	> 10	> 10	inactive		> 10	> 10		> 10	10 (≈ 12 µM)	5 (≈ 5.98 µM)		
